According to ChEMBL document CHEMBL4371075, “α-Amino Diphenyl Phosphonates as Novel Inhibitors of Escherichia coli ClpP Protease” (J Med Chem, 2019):

Assays:
[1] = target: ATP-dependent Clp protease proteolytic subunit (Escherichia coli (strain K12)) (UniProt P0A6G7); test: Inhibition of Escherichia coli C-terminal His6-tagged ClpP expressed Escherichia coli SG1146a at 200 uM using Suc-LY-AMC as substrate preincubated for 10 mins followed by substrate addition and measured over 1 hr by fluorescence assay relative to control
In short: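 E. coli ClpP (625 nM) in 100 mM NaCl, 100 mM Hepes pH 7.5, 0.05% Brij 35, preincubated with compound (200 µM final, triplicates) 10 min at 30 °C. Suc-LY-AMC added (75 µM), fluorescence (ex 350/em 435 nm) followed over 1 h at 30 °C. Inhibition relative to 2% DMSO vehicle; Z-LY-CMK (200 µM) positive control; plates valid at Z' > 0.6.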

Escherichia coli [2] = test: Growth inhibition of tolC-deficient Escherichia coli JW5503 at 100 uM measured after 24 hrs relative to control; assay type: functional; conditions: JW5503, 24 h, read-out: GI
In short: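 Single colony in saline, adjusted in MHB; final inoculum 5x10^5 CFU/mL, compound 100 µM in triplicate, 2% DMSO and ciprofloxacin controls. 37 °C, 500 rpm shaking; OD600 at time 0 and later time points to quantify growth.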

A549 = test: Cytotoxicity against human A549 cells after 48 hrs by CellTiter-Glo assay; assay type: cell-based; conditions: A549, 48 h
In short: (§1)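 Human cells seeded (2000 cells/well; A549 500 cells/well), 24 h at 37 °C, 5% CO2, then compounds added (final DMSO 1%), 1:3 dilution series from 100 µM, 48 h exposure. ATP read by CellTiter-Glo luminescence relative to DMSO-treated cells; DMSO (1%) negative and valinomycin (10 µM) positive controls; plates accepted at Z' > 0.5.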

[3] = target: ATP-dependent Clp protease proteolytic subunit (Escherichia coli (strain K12), UniProt P0A6G7); test: Inhibition of Escherichia coli C-terminal His6-tagged ClpP expressed Escherichia coli SG1146a using Suc-LY-AMC as substrate preincubated for 10 mins followed by substrate addition and measured over 1 hr by fluorescence assay
In short: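 ClpP at 625 nM with compound serial dilutions (1:3 or 1:2) in 100 mM NaCl, 100 mM Hepes pH 7.5, 0.05% Brij 35, preincubated 10 min at 30 °C. Suc-LY-AMC added (75 µM), fluorescence (ex 350/em 435 nm) tracked 1 h at 30 °C against DMSO vehicle (2% v/v).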

HeLa = test: Cytotoxicity against human HeLa cells after 48 hrs by CellTiter-Glo assay; assay type: cell-based; in short: as §1
alpha-chymotrypsin = alpha-chymotrypsin (Bos taurus, UniProt P00766); test: Inhibition of bovine alpha-chymotrypsin assessed as residual activity at 200 uM relative to control; conditions: cattle, read-out: Activity
In short: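 Bovine α-chymotrypsin (40 nM) with compound at 200 µM and Suc-LY-AMC (100 µM) in 150 mM NaCl, 10 mM CaCl2, 50 mM Tris-HCl, 0.05% Brij 35. AMC fluorescence read-out; residual activity relative to control without compound.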

HepG2 = test: Cytotoxicity against human HepG2 cells after 48 hrs by CellTiter-Glo assay; assay type: cell-based; conditions: HepG2, 48 h; in short: as §1
Escherichia coli [4] = test: Growth inhibition of wild-type Escherichia coli BW25113 at 50 uM measured after 24 hrs in presence of efflux pump substrate PAbetaN relative to control; assay type: functional; conditions: BW25113, 24 h, read-out: GI
In short: (§2)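 E. coli BW25-113 wild type or ΔclpP JW0427-1 grown with compound (50 µM) plus efflux pump substrate PAβN (25 µg/ml); growth inhibition read as OD600 at 24 h, 37 °C with shaking.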

Escherichia coli [5] = test: Growth inhibition of ClpP-deficient Escherichia coli JW0427-1 at 50 uM measured after 24 hrs in presence of efflux pump substrate PAbetaN relative to control; assay type: functional; conditions: JW0427-1, 24 h, read-out: GI; in short: as §2

Chain of ATP-dependent Clp protease proteolytic subunit (P0A6G7 whole entry): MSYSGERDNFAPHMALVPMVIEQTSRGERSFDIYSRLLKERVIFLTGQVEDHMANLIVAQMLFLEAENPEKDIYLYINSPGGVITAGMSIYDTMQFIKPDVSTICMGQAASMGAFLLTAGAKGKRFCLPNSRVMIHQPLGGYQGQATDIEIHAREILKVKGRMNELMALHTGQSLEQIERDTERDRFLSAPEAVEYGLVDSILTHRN
Chain of ATP-dependent Clp protease proteolytic subunit (Escherichia coli (strain K12)) (P0A6G7 whole entry): as above

COc1ccc(CC(NC(=O)OCc2ccccc2)P(=O)(Oc2ccccc2)Oc2ccccc2)cc1 (centres undefined)
inhibition [1]: 6%

N=C(N)N1CC(C(Nc2ncccn2)P(=O)(Oc2ccccc2)Oc2ccccc2)C1 (centres undefined)
inhibition [1]: 12%

O=C(NC(c1ccc2ccccc2c1)P(=O)(Oc1ccccc1)Oc1ccccc1)OCc1ccccc1 (centres undefined)
inhibition [1]: 51%

N=C(N)Nc1ccc(C(NS(=O)(=O)c2ccccc2)P(=O)(Oc2ccccc2)Oc2ccccc2)cc1 (centres undefined)
inhibition [1]: 29%

O=C(NC(c1ccc2occc2c1)P(=O)(Oc1ccccc1)Oc1ccccc1)OCc1ccccc1 (centres undefined)
inhibition [1]: 6%

N=C(N)c1ccc2cc(C(NC(=O)OCc3ccccc3)P(=O)(Oc3ccccc3)Oc3ccccc3)ccc2c1 (centres undefined)
inhibition of growth at 100 µM (Escherichia coli [2]): 98.9% | EC50 (A549): 25.6 µM | IC50 [3]: 79.7 µM | EC50 (HeLa): 19.9 µM | activity at 200 µM (alpha-chymotrypsin): ≥ 100% | inhibition [1]: 81% | EC50 (HepG2): 28.3 µM | inhibition of growth at 50 µM (Escherichia coli [4]): 98.5% | inhibition of growth at 50 µM (Escherichia coli [5]): 99.4%

NCC1CCC(C(NC(=O)OCc2ccccc2)P(=O)(Oc2ccccc2)Oc2ccccc2)CC1 (centres undefined)
inhibition [1]: 15%

COC(=O)NC(c1ccc(C(=N)N)cc1)P(=O)(Oc1ccccc1)Oc1ccccc1 (centres undefined)
EC50 (A549): ≥ 100 µM | IC50 [3]: 48.1 µM | EC50 (HeLa): ≥ 100 µM | activity at 200 µM (alpha-chymotrypsin): ≥ 100% | inhibition [1]: 93% | EC50 (HepG2): ≥ 100 µM

O=C(NC(Cc1ccc(C(F)(F)F)cc1)P(=O)(Oc1ccccc1)Oc1ccccc1)OCc1ccccc1 (centres undefined)
EC50 (A549): ≥ 100 µM | IC50 [3]: 14.2 µM | EC50 (HeLa): ≥ 100 µM | activity at 200 µM (alpha-chymotrypsin): 93.9% | inhibition [1]: 100% | EC50 (HepG2): ≥ 100 µM

Cc1ccc(CC(NC(=O)OCc2ccccc2)P(=O)(Oc2ccccc2)Oc2ccccc2)cc1 (centres undefined)
inhibition [1]: 7%

N=C(N)N1CCC(C(NC(=O)c2cccnc2)P(=O)(Oc2ccccc2)Oc2ccccc2)CC1 (centres undefined)
inhibition [1]: 13%

CC(NC(=O)OCc1ccccc1)P(=O)(Oc1ccccc1)Oc1ccccc1 (centres undefined)
inhibition [1]: 3%

N=C(N)N1CCC(C(NC(=O)C#Cc2ccc3c(c2)OCO3)P(=O)(Oc2ccccc2)Oc2ccccc2)CC1 (centres undefined)
inhibition [1]: 24%

COC(=O)NC(Cc1cccc(C(F)(F)F)c1)P(=O)(Oc1ccccc1)Oc1ccccc1 (centres undefined)
inhibition [1]: 4%

N=C(N)N1CCC(C(NC(=O)c2ccco2)P(=O)(Oc2ccccc2)Oc2ccccc2)CC1 (centres undefined)
inhibition [1]: 24%

O=C(NC(Cc1ccc(O)cc1)P(=O)(Oc1ccccc1)Oc1ccccc1)OCc1ccccc1 (centres undefined)
inhibition [1]: < 1%
